A short description of data set [1]: Cytotoxicity against human HepG2(2.2.15) cells. Type of data set: cell-based. The gist of the method: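 The CC50, the concentration causing 50% cytotoxicity, was determined in Hep G2.2.15 cells. Values are the mean of two independent experiments.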
In data set [2] the test system is Hepatitis B virus. Put plainly: Antiviral activity against Hepatitis B virus-infected human HepG2(2.2.15) cells assessed as inhibition of HBeAg secretion. Type of data set: functional, organism-based. In a few lines:
(§1)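 Secretion of HBsAg and HBeAg by the HBV-producing Hep G2.2.15 line was measured after compound treatment. IC50 is the concentration giving 50% inhibition of antigen secretion. Lamivudine (3TC) served as the positive control. Values are the mean of two independent experiments.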

Data set [3] has as its system Hepatitis B virus. Put plainly: Antiviral activity against Hepatitis B virus-infected human HepG2(2.2.15) cells assessed as inhibition of HBsAg secretion. Type of data set: functional, organism-based. In a few lines:
as §1

Data set [4] in a line: Selectivity index, ratio of CC50 for human HepG2(2.2.15) cells to IC50 for Hepatitis B virus-infected human HepG2(2.2.15) cells assessed as inhibition of HBeAg secretion. Type of data set: functional. In a few lines:
(§2)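 SI was calculated as CC50/IC50 from Hep G2.2.15 cytotoxicity and from inhibition of HBeAg or HBsAg secretion. The underlying values are means of two independent experiments.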

The nature of data set [5]: Selectivity index, ratio of CC50 for human HepG2(2.2.15) cells to IC50 for Hepatitis B virus-infected human HepG2(2.2.15) cells assessed as inhibition of HBsAg secretion. Type of data set: functional. The gist of the method: as §2

As for `O=C1NCC[C@H](O)[C@H]1O`, in data set [1], the CC50 is over 1220 µM. For the same molecule, the concentration for half-maximal inhibition (IC50) in data set [2] and in data set [3] was over 1220 µM in each case.
For the molecule `O=C(/C=C/CCCC[C@H](O)[C@H](O)c1ccc2c(c1)OCO2)N1CCCCC1` (relative stereo), the figures for the “Ratio CC50/IC50” value in data set [4] and in data set [5] were 2 and 2.5, respectively. Moreover, in data set [1], the CC50 is 320 µM. Besides, the figures for the IC50 in data set [2] and in data set [3] were 160 µM and 130 µM, respectively.
In data set [1], `CC(CC(=O)O)(CC(=O)O)OC[C@H]1O[C@@H](OC/C=C/c2ccccc2)[C@H](O)[C@@H](O)[C@@H]1O` [LONGUMOSIDE B] displayed a CC50 of over 3750 µM. The IC50 in data set [2] and in data set [3] was over 3750 µM in each case.
Consider `Nc1ccn([C@@H]2CS[C@H](CO)O2)c(=O)n1` [LAMIVUDINE], for which the “Ratio CC50/IC50” value was 1 in data set [4] and 1.1 in data set [5]. Besides, the IC50 was 30400 µM in data set [2] and 28800 µM in data set [3].
For the molecule `CCCCCCCCCCCCCCC/C=C/C=C/C(=O)NCC(C)C`, the entries for the “Ratio CC50/IC50” value in data set [4] and in data set [5] were 1.5 and 2.7, respectively. In data set [1], the CC50 came out at 1580 µM. Also, the figures for the IC50 in data set [2] and in data set [3] were 1070 µM and 580 µM, respectively.
In the same order, the values of `O=C(/C=C/CCCC[C@@H](O)[C@H](O)c1ccc2c(c1)OCO2)N1CCCCC1` (relative stereo) are 1.9, 1.9, 210 µM, 110 µM and 110 µM.
The like results for `CC(C)CNC(=O)/C=C/C=C/CCCCCC/C=C/c1ccc2c(c1)OCO2` [GUINEENSINE] were, in that order, over 3, over 3, 150 µM, under 50 µM and under 50 µM.
As to `O=C1C=CCCN1` [5,6-DIHYDRO-2(1H)-PYRIDINONE], in data set [1], the midpoint of cytotoxicity, the CC50, lay at 9900 µM. Further, the IC50 in data set [2] and in data set [3] was over 14000 µM in each case.
Take `CC(C)CNC(=O)/C=C/C=C/c1ccc2c(c1)OCO2` [PIPERLONGUMININE]: the CC50 in data set [1] came to 320 µM. Also, the IC50 in data set [2] and in data set [3] was over 4510 µM each time.
In the case of `COc1cc(CC/C=C/C(=O)N2CCCCC2)ccc1O`, the CC50 in data set [1] was over 2700 µM. The IC50 in data set [2] is over 2700 µM; in data set [3], 2700 µM.
Turning to `O=C(/C=C/C=C/c1ccc2c(c1)OCO2)N1CCCCC1` [PIPERINE], the “Ratio CC50/IC50” value in data set [4] was determined as 16.8; in data set [5] it was 15.7. For the same molecule, the cytotoxic concentration (CC50) in data set [1] worked out at 2350 µM. For the same molecule, the figures for the IC50 in data set [2] and in data set [3] were 140 µM and 150 µM, respectively.

Usually CC50 stands for the concentration giving 50% cytotoxicity. Low values mean harm at low concentration, high ones better tolerance by the cells. By IC50 is commonly meant the concentration that inhibits the measured activity by half.

Values taken from ChEMBL document CHEMBL2346644, “Anti-HBV active constituents from Piper longum” (Bioorg Med Chem Lett, 2013).
